{
  "source": "ChEMBL document CHEMBL2146423",
  "about": "“Photoresponsive 5'-cap for the reversible photoregulation of gene expression” (Bioorg Med Chem Lett, 2011)",
  "key": {"[1]": {"test": "Thermal stability of the compound assessed as compound isomerization at 80 degC after 20 hrs", "assay_type": "physicochemical", "procedure,_shortened": "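Cis and trans isomers held at 80 °C for 20 h and checked for thermal isomerization. Isomers were generated with a 300 W xenon lamp at 25 °C, 2 cm from the source: 410 nm (103 mW/cm2) or 310 nm (81 mW/cm2), 2 min each. Isomer content measured by HPLC peak area.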"}, "[2]": {"tested_on": "Nucleic Acid", "test": "Binding affinity to Aequorea victoria GFP mRNA in insect cell extract assessed as increase in mRNA translation at 4.8 mM irradiated with 310 nm monochromatic light for 2 mins measured up to 60 mins by time course fluorescence assay", "assay_type": "nucleic-acid assay", "procedure,_shortened": "(§1)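 GFP mRNA capped at the 5' end during in vitro T7 transcription (37 °C, 4 h; PCR template carrying a 30-base poly(A) tail), then DNase-treated and purified. Translated in insect cell extract. Sample irradiated 2 min at 310 nm at 0 and 130 min and 2 min at 410 nm at 60 min. GFP fluorescence (ex 480 nm, em 509 nm) recorded over time, with normal-capped mRNA run alongside.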"}, "[3]": {"tested_on": "Nucleic Acid", "test": "Binding affinity to Aequorea victoria GFP mRNA in insect cell extract assessed as increase in mRNA translation at 4.8 mM irradiated with 310 nm monochromatic light for 2 mins measured after 130 mins by time course fluorescence assay", "assay_type": "nucleic-acid assay", "procedure,_shortened": "as §1"}, "[4]": {"tested_on": "Nucleic Acid", "test": "Binding affinity to Aequorea victoria GFP mRNA in insect cell extract assessed as inhibition of mRNA translation at 4.8 mM irradiated with 310 nm monochromatic light for 2 mins measured after 10 hrs by fluorescence assay", "assay_type": "nucleic-acid assay", "procedure,_shortened": "(§2)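 Capped GFP mRNA made by in vitro T7 transcription (37 °C, 4 h; poly(A)30 template), DNase-digested and purified, then translated in insect cell extract. Before translation the mixture was irradiated at room temperature for 2 min at 410 nm (cis to trans) or 310 nm (trans to cis). GFP read by fluorescence.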"}, "[5]": {"tested_on": "Nucleic Acid", "test": "Binding affinity to Aequorea victoria GFP mRNA in insect cell extract assessed as inhibition of mRNA translation at 4.8 mM irradiated with 410 nm monochromatic light for 2 mins measured after 10 hrs by fluorescence assay", "assay_type": "nucleic-acid assay", "procedure,_shortened": "as §2"}, "[6]": {"tested_on": "Nucleic Acid", "test": "Binding affinity to Aequorea victoria GFP mRNA in insect cell extract assessed as mRNA translational efficiency at 4.8 mM irradiated with 410 nm monochromatic light for 2 mins measured after 10 hrs by fluorescence assay relative to normal-capped mRNA", "assay_type": "nucleic-acid assay", "procedure,_shortened": "as §2"}, "[7]": {"tested_on": "Nucleic Acid", "test": "Binding affinity to Aequorea victoria GFP mRNA in insect cell extract assessed as mRNA translational efficiency at 4.8 mM irradiated with 410 nm monochromatic light for 2 mins measured after 10 hrs by fluorescence assay", "assay_type": "nucleic-acid assay", "procedure,_shortened": "as §2"}},
  "note": "Calls of active or inactive are those of the source. The rule behind the calls is not given here.",
  "data": [
    {"smiles": "CCN(CC)CC.CCN(CC)CC.C[n+]1c(/C=C/c2ccccc2)n([C@@H]2O[C@H](COP(=O)([O-])OP(=O)(O)OP(=O)(O)OC[C@H]3O[C@@H](n4cnc5c(=O)[nH]c(N)nc54)[C@H](O)[C@@H]3O)[C@@H](O)[C@H]2O)c2nc(N)[nH]c(=O)c21", "values": [
      {"measurement": "Stability", "setting": "[1]", "result": "Stable"}
    ]},
    {"smiles": "CCN(CC)CC.CCN(CC)CC.C[n+]1c(/C=C/c2ccc3ccccc3c2)n([C@@H]2O[C@H](COP(=O)([O-])OP(=O)(O)OP(=O)(O)OC[C@H]3O[C@@H](n4cnc5c(=O)[nH]c(N)nc54)[C@H](O)[C@@H]3O)[C@@H](O)[C@H]2O)c2nc(N)[nH]c(=O)c21", "values": [
      {"measurement": "Activity", "setting": "[2]", "result": "inactive"},
      {"measurement": "Stability", "setting": "[1]", "result": "Stable"},
      {"measurement": "Activity", "setting": "[3]", "result": "inactive"},
      {"measurement": "inhibition", "setting": "[4]", "result": "Active"}
    ]},
    {"smiles": "CCN(CC)CC.CCN(CC)CC.C[n+]1c(/C=C/c2ccc3c(c2)Cc2ccccc2-3)n([C@@H]2O[C@H](COP(=O)([O-])OP(=O)(O)OP(=O)(O)OC[C@H]3O[C@@H](n4cnc5c(=O)[nH]c(N)nc54)[C@H](O)[C@@H]3O)[C@@H](O)[C@H]2O)c2nc(N)[nH]c(=O)c21", "values": [
      {"measurement": "Stability", "setting": "[1]", "result": "Stable"},
      {"measurement": "inhibition", "setting": "[4]", "result": "Active"}
    ]},
    {"smiles": "CCN(CC)CC.CCN(CC)CC.C[n+]1c(/C=C\\c2ccc3c(c2)Cc2ccccc2-3)n([C@@H]2O[C@H](COP(=O)(O)OP(=O)(O)OP(=O)([O-])OC[C@H]3O[C@@H](n4cnc5c(=O)[nH]c(N)nc54)[C@H](O)[C@@H]3O)[C@@H](O)[C@H]2O)c2nc(N)[nH]c(=O)c21", "values": [
      {"measurement": "Stability", "setting": "[1]", "result": "Stable"},
      {"measurement": "inhibition", "setting": "[5]", "result": "Active"}
    ]},
    {"smiles": "CCN(CC)CC.CCN(CC)CC.C[n+]1c(/C=C\\c2ccccc2)n([C@@H]2O[C@H](COP(=O)([O-])OP(=O)(O)OP(=O)(O)OC[C@H]3O[C@@H](n4cnc5c(=O)[nH]c(N)nc54)[C@H](O)[C@@H]3O)[C@@H](O)[C@H]2O)c2nc(N)[nH]c(=O)c21", "values": [
      {"measurement": "Stability", "setting": "[1]", "result": "Stable"},
      {"measurement": "fold change (FC)", "setting": "[6]", "result": 2.2}
    ]},
    {"smiles": "CCN(CC)CC.CCN(CC)CC.C[n+]1c(/C=C\\c2ccc3ccccc3c2)n([C@@H]2O[C@H](COP(=O)(O)OP(=O)(O)OP(=O)([O-])OC[C@H]3O[C@@H](n4cnc5c(=O)[nH]c(N)nc54)[C@H](O)[C@@H]3O)[C@@H](O)[C@H]2O)c2nc(N)[nH]c(=O)c21", "values": [
      {"measurement": "Stability", "setting": "[1]", "result": "Stable"},
      {"measurement": "Activity", "setting": "[7]", "result": "Active"}
    ]}
  ]
}
